One block for each compound: values may come before it. Active and inactive are the calls of the source. No cut-off for these calls is given here.
Assays:
C2C12 = experiment: Effect on glucose consumption in mouse C2C12 cells at 30 ug/ml after 24 hrs; format: functional, cell-based
Outline: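 C2C12 myoblasts are grown in high-glucose DMEM with 10% FBS at 37 °C, 5% CO2. At confluence they are switched to DMEM with 10% horse serum for 8 days to form myotubes. Myotubes are then given 10% FBS high-glucose DMEM with or without 30 μg/mL compound for 24 h. Glucose remaining in the medium is measured to calculate glucose consumption.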

[1] = target: RAC-alpha serine/threonine-protein kinase (Mus musculus) (UniProt P31750); experiment: Induction of Akt phosphorylation in mouse C2C12 cells at 30 ug/ml pretreated with compound for 24 hrs followed by fresh medium with compound addition measured after 2 hrs by Western blot analysis; format: cell-based
Outline: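 Differentiated C2C12 myotubes (8 days in horse serum medium) are exposed to 30 μg/mL compound in 10% FBS high-glucose DMEM for 24 h, without overnight serum starvation. Fresh medium with the same compound concentration is added for a further 2 h. Cells are lysed in SDS sample buffer, resolved on 10% SDS-PAGE, transferred to PVDF and probed for phospho- and total Akt.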

[2] = Drug level in aqueous solution treated with (2S,3R,5R,9R,10R,13R,14S,17S)-2,3,14-trihydroxy-10,13-dimethyl-17-((2R,3R)-2,3,6-trihydroxy-6-methylheptan-2-yl)-2,3,4,5,9,11,12,13,14,15,16,17-dodecahydro-1H-cyclopenta[a]phenanthren-6(10H)-one at 120 mg incubated for 2 days measured at 0.5 to 48 hrs by HPLC-DAD analysis in presence of NaOH; format: physicochemical; conditions: in vivo
Outline: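 120 mg 20E stirred with 100 mg NaOH at room temperature (22−25 °C) and sampled over time. Samples were analysed by HPLC on a C18 column using an aqueous acetonitrile gradient with acetic acid at 1 mL/min. Peak AUC was read at each compound's λmax and calibrated against dilutions of isolated compounds. Amounts are relative to initial 20E; three independent experiments.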

[3] = Chemical stability of the compound in neutral media at room temperature; format: physicochemical
[4] = Chemical stability of the compound in acidic media at pH 3 at room temperature; format: physicochemical; conditions: buffer
[5] = Drug level in aqueous solution treated with 20-hydroxyecdysone at 120 mg at pH 6 to 6.5 measured at 6 to 7 hrs hrs by HPLC-DAD analysis; format: physicochemical; conditions: in vivo
Outline: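 20E was reacted with NaOH at room temperature, and the mixture was set to pH 6−6.5 with acetic acid before evaporation under nitrogen. Products were quantified by C18 HPLC with an aqueous acetonitrile gradient, using AUC at λmax against calibration dilutions of isolated compounds. Amounts are expressed relative to initial 20E.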

[6] = Drug level in aqueous solution treated with (2S,3R,5R,10S,13R,17S)-2,3,7-trihydroxy-10,13-dimethyl-17-((2R,3R)-2,3,6-trihydroxy-6-methylheptan-2-yl)-2,3,4,5,12,13,16,17-octahydro-1H-cyclopenta[a]phenanthren-6(10H)-one at 80 degC after 4 days; format: physicochemical; conditions: buffer, 96 h
[7] = Chemical stability of the compound at 80 degC; format: physicochemical
[8] = Drug level in aqueous solution treated with (2S,3R,10R,13R,14S,17S)-2,3,6,14-tetrahydroxy-10,13-dimethyl-17-((2R,3R)-2,3,6-trihydroxy-6-methylheptan-2-yl)-3,4,10,11,12,13,14,15,16,17-decahydro-1H-cyclopenta[a]phenanthren-7(2H)-one at pH 3; format: physicochemical; conditions: buffer
[9] = Chemical stability of the compound in basic media at pH 8 at room temperature; format: physicochemical; conditions: buffer
[10] = Drug level in aqueous solution treated with (2S,3R,10R,13R,14S,17S)-2,3,6,14-tetrahydroxy-10,13-dimethyl-17-((2R,3R)-2,3,6-trihydroxy-6-methylheptan-2-yl)-3,4,10,11,12,13,14,15,16,17-decahydro-1H-cyclopenta[a]phenanthren-7(2H)-one at pH 8; format: physicochemical; conditions: buffer
[11] = Drug level in aqueous solution treated with 20-hydroxyecdysone at 120 mg incubated for 2 days measured at 0.5 to 48 hrs by HPLC-DAD analysis in presence of NaOH; format: physicochemical; conditions: in vivo
Outline: (§1)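 20E (120 mg) is stirred at room temperature (22−25 °C) in 70% aqueous MeOH with 2% NaOH, and aliquots are taken over time. Analysis is by analytical HPLC on a C18 column with an aqueous acetonitrile gradient and 9.6% acetic acid, 1 mL/min. Compounds are quantified from peak AUC at each λmax against calibration dilutions and expressed relative to initial 20E. Three independent experiments; one-phase decay regression.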

[12] = Half life of the compound by HPLC analysis in presence of NaOH; format: physicochemical; outline: as §1

RAC-alpha serine/threonine-protein kinase (Mus musculus), sequence (P31750 whole entry): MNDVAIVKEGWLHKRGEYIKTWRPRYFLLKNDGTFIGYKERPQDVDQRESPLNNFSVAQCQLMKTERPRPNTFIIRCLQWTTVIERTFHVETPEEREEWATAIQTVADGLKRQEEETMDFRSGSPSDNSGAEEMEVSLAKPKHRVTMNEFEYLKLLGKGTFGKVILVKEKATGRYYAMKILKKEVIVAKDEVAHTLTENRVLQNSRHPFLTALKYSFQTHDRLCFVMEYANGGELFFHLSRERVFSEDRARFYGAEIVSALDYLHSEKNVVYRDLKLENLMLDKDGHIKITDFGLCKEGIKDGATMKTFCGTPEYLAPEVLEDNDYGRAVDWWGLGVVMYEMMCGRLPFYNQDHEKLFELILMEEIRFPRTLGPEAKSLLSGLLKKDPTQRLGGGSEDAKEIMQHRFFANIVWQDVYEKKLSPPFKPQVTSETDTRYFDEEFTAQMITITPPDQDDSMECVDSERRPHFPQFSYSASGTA

SMILES: CC(C)(O)CC[C@@H](O)[C@](C)(O)[C@H]1CC[C@@]2(O)C3=CC(=O)[C@@H]4C[C@@H](O)[C@@H](O)C[C@]4(C)C3=CC[C@]12C
Activity (C2C12): inactive

SMILES: CC(C)(O)CC[C@@H](O)[C@](C)(O)[C@H]1CC[C@@]2(O)C3=CC(=O)[C@H]4C[C@@H](O)[C@@H](O)C[C@]4(C)[C@@]3(O)CC[C@]12C
Activity (C2C12): inactive
Activity [1]: Active
Drug metabolism [2]: metabolite_detected

SMILES: CC(C)(O)CC[C@@H](O)[C@](C)(O)[C@H]1CC=C2C3=C(CC[C@@]21C)[C@@]1(C)C[C@H](O)[C@H](O)CC1=C(O)C3=O
Stability [3]: Stable
Stability [4]: Stable
Drug metabolism [5]: metabolite_detected
Activity (C2C12): inactive
Drug metabolism [6]: metabolite_detected
Activity [1]: Active
Stability [7]: Stable
Drug metabolism [8]: metabolite_detected
Stability [9]: Stable

Stability [3]: Stable
Stability [4]: Stable
Drug metabolism [10]: metabolite_detected
Activity [1]: inactive
Drug metabolism [11]: metabolite_detected
Stability [9]: Stable
SMILES: CC(C)(O)CC[C@@H](O)[C@](C)(O)[C@H]1CC=C2C3=C(O)C(=O)[C@@H]4C[C@@H](O)[C@@H](O)C[C@]4(C)C3=CC[C@@]21C
Activity (C2C12): inactive

Drug metabolism [11]: metabolite_detected
SMILES: CC(C)(O)CC[C@@H](O)[C@](C)(O)[C@H]1CC[C@@]2(O)C3=C(CC[C@]12C)[C@@]1(C)C[C@H](O)[C@H](O)CC1=C(O)C3=O
Activity (C2C12): inactive

Activity [1]: inactive
half-life [12]: 1.39 h
SMILES: CC(C)(O)CC[C@@H](O)[C@](C)(O)[C@H]1CC[C@@]2(O)C3=CC(=O)[C@@H]4C[C@@H](O)[C@@H](O)C[C@]4(C)[C@H]3CC[C@]12C [20-HYDROXYECDYSONE]
Activity (C2C12): inactive

SMILES: CC(C)(O)CC[C@@H](O)[C@](C)(O)[C@H]1CC[C@@]2(O)C3=CC(=O)[C@@H]4C[C@@H](O)[C@@H](O)C[C@]4(C)[C@@]3(O)CC[C@]12C
Activity (C2C12): inactive
Drug metabolism [2]: metabolite_detected

— ChEMBL document CHEMBL3632548, “Oxidized Metabolites of 20-Hydroxyecdysone and Their Activity on Skeletal Muscle Cells: Preparation of a Pair of Desmotropes with Opposite Bioactivities” (J Nat Prod, 2015)
